The structures appear in SMILES notation.

The source of these data is ChEMBL document CHEMBL1833896, “Acylglycinamides as inhibitors of glycine transporter type 1” (Bioorg Med Chem Lett, 2011).

The species named for the first series is Rattus norvegicus. As to the kind of experiment: Liver blood flow in rat. In kind it is ADME, organism-based.
Conditions: not given
Consider `O=C(CN(C(=O)c1ccc(-c2ccccn2)cc1)C1CCCOC1)Nc1cc(F)cc(F)c1` (racemic), for which the QH is listed as 75%.

Take `O=C(CN(C(=O)c1ccc(-c2ccccn2)cc1)C1CCOCC1)Nc1cc(F)cc(F)c1`: the QH came out at 75%.

Test system in a further series: not listed separately
The series is described as follows: Lipophilicity, log D of the compound. The series is classed as physicochemical. As to conditions: chromatographic hydrophobicity index (CHI) method. Put shortly:
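Lipophilicity was measured by a chromatographic method.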
The logD is lipophilicity at a set pH, counting ionised and neutral species. A higher logD goes with a more lipophilic compound. Take `COc1ccc(C(=O)N(Cc2ccc(-c3ccc(Cl)cc3)o2)C2CCCCC2)cc1`: the logD was determined as 5.

`Cn1ccc(C(=O)N(CC(=O)Nc2cc(F)cc(F)c2)C2CCCCC2)n1` came in with a logD of 3.

`O=C(CN(CC1CCC1)C(=O)c1ccc(-c2ccccn2)cc1)Nc1cc(F)cc(F)c1` had a logD of 3.5.

`O=C(CN(C(=O)c1ccc(-c2ccccn2)cc1)C1CCOC1)Nc1cc(F)cc(F)c1` (configuration not stated) displayed a logD of 2.5.

In turn, `COCC(C)N(CC(=O)Nc1cc(F)cc(F)c1)C(=O)c1ccc(-c2ccccn2)cc1` (configuration not stated) registered a logD of 3.

Take `CCC(C)N(CC(=O)Nc1cc(F)cc(F)c1)C(=O)c1ccc(-c2ccccn2)cc1` (configuration not stated): the logD was determined as 3.3.

For `CCC(COC)N(CC(=O)Nc1cc(F)cc(F)c1)C(=O)c1ccc(-c2ccccn2)cc1` (configuration not stated), the logD worked out at 3.3.

In the case of `O=C(CN(C(=O)c1ccc(-c2ccccn2)cc1)C1CCCOC1)Nc1cc(F)cc(F)c1` (racemic), the logD came to 2.7.

The compound `CN1CCC(C(=O)N(CC(=O)Nc2cc(F)cc(F)c2)C2CCCCC2)CC1` registered a logD of 1.8.

On to `CC(C)CN(CC(=O)Nc1cc(F)cc(F)c1)C(=O)c1ccc(-c2ccccn2)cc1`, for which the logD was determined as 3.3.

For the compound `O=C(CN(C(=O)c1ccc(N2CCCC2)nc1)C1CCCCC1)Nc1cc(F)cc(F)c1`, the logD amounted to 3.6.

On to `COc1ccc(C(=O)N(Cc2cn(-c3ccccc3)nn2)C2CCCCC2)cc1`, for which the logD was 3.5.

Consider `O=C(CN(C(=O)c1ccc(-c2ccccn2)cc1)C1CCCC1)Nc1cc(F)cc(F)c1`, for which the logD turned out to be 3.4.

The compound `O=C(CN(C(=O)c1cccnc1)C1CCCCC1)Nc1cc(F)cc(F)c1` showed a logD of 2.7.

Compound `COc1ccc(C(=O)N(Cc2csc(-c3ccccc3)n2)C2CCCCC2)cc1` gave a logD of 4.6.

For `O=C(CN(C(=O)c1ccc(N2CCCC2)cc1)C1CCCCC1)Nc1cc(F)cc(F)c1`, the logD was 4.5. This logD and that of the compound before are within 0.2 log units of each other.

Take `O=C(CN(C(=O)c1ccc(-n2ccnc2)cc1)C1CCCCC1)Nc1cc(F)cc(F)c1`: the logD is 2.7.

In turn, `COc1ccc(C(=O)N(Cc2[nH]ncc2-c2ccccc2)C2CCCCC2)cc1` displayed a logD of 3.1.

`COc1ccc(C(=O)N(CC(=O)Nc2cc(F)cc(F)c2)C2CCCCC2)cc1`: the logD is 3.7.

On to `CC(C)N(CC(=O)Nc1cc(F)cc(F)c1)C(=O)c1ccc(-c2ccccn2)cc1`, for which the logD amounted to 3.

Compound `O=C(CN(C(=O)c1ccc(-c2ccccn2)cc1)C1CCCCC1)Nc1cc(F)cc(F)c1` came in with a logD of 3.7.

In the case of `COc1ccc(C(=O)N(Cc2c[nH]c(-c3ccccc3)n2)C2CCCCC2)cc1`, the logD is 2.9.

For `O=C(CN(CC1CC1)C(=O)c1ccc(-c2ccccn2)cc1)Nc1cc(F)cc(F)c1`, the logD turned out to be 3.1.

In turn, `CN(C)CCOc1ccc(C(=O)N(CC(=O)Nc2cc(F)cc(F)c2)C2CCCCC2)cc1` registered a logD of 2.4.

The compound `O=C(CN(C(=O)c1ccc(-c2ccccn2)cc1)C1CCOCC1)Nc1cc(F)cc(F)c1` gave a logD of 2.5. This logD and that of the compound before are within 0.2 log units of each other.

`O=C(CN(C(=O)C1CCOCC1)C1CCCCC1)Nc1cc(F)cc(F)c1` yielded a logD of 3.

The compound `COc1ccc(C(=O)N(Cc2c(C)noc2-c2ccccc2)C2CCCCC2)cc1` displayed a logD of 4.1.

In turn, `COc1ccc(C(=O)N(Cc2cc(-c3ccccc3)on2)C2CCCCC2)cc1` gave a logD of 4.2.

Test system in the next series: not listed separately
The series is described as follows: Intrinsic clearance in rat microsomes. In kind it is ADME, Microsome.
Conditions: not given
`O=C(CN(CC1CCC1)C(=O)c1ccc(-c2ccccn2)cc1)Nc1cc(F)cc(F)c1` showed a CL of 4.8 mL/min/g.

As to `O=C(CN(C(=O)c1ccc(-c2ccccn2)cc1)C1CCOC1)Nc1cc(F)cc(F)c1` (configuration not stated), the CL was 3.2 mL/min/g.

For the compound `COCC(C)N(CC(=O)Nc1cc(F)cc(F)c1)C(=O)c1ccc(-c2ccccn2)cc1` (configuration not stated), the CL was 4.2 mL/min/g.

The compound `CCC(C)N(CC(=O)Nc1cc(F)cc(F)c1)C(=O)c1ccc(-c2ccccn2)cc1` (configuration not stated) returned a CL of 3.8 mL/min/g.

With `CCC(COC)N(CC(=O)Nc1cc(F)cc(F)c1)C(=O)c1ccc(-c2ccccn2)cc1` (configuration not stated), the CL stood at 6.7 mL/min/g.

Consider `O=C(CN(C(=O)c1ccc(-c2ccccn2)cc1)C1CCCOC1)Nc1cc(F)cc(F)c1` (racemic), for which the CL is 2 mL/min/g.

With `CC(C)CN(CC(=O)Nc1cc(F)cc(F)c1)C(=O)c1ccc(-c2ccccn2)cc1`, the CL amounted to 4.9 mL/min/g.

Turning to `O=C(CN(C(=O)c1ccc(-c2ccccn2)cc1)C1CCCC1)Nc1cc(F)cc(F)c1`, the CL is 3.7 mL/min/g.

As for `COCCN(CC(=O)Nc1cc(F)cc(F)c1)C(=O)c1ccc(-c2ccccn2)cc1`, the CL was 3 mL/min/g.

`O=C(CN(C(=O)c1ccc(-n2ccnc2)cc1)C1CCCCC1)Nc1cc(F)cc(F)c1` came in with a CL of 1.2 mL/min/g.

Regarding `CC(C)N(CC(=O)Nc1cc(F)cc(F)c1)C(=O)c1ccc(-c2ccccn2)cc1`, the CL was 1.8 mL/min/g.

As for `O=C(CN(C(=O)c1ccc(-c2ccccn2)cc1)C1CCCCC1)Nc1cc(F)cc(F)c1`, the CL amounted to 15.4 mL/min/g.

Take `O=C(CN(CC1CC1)C(=O)c1ccc(-c2ccccn2)cc1)Nc1cc(F)cc(F)c1`: the CL is 5 mL/min/g.

Compound `O=C(CN(C(=O)c1ccc(-c2ccccn2)cc1)C1CCOCC1)Nc1cc(F)cc(F)c1` displayed a CL of 0.6 mL/min/g.

Test system in a further series: not listed separately
As to the kind of experiment: Intrinsic clearance in human microsomes. The series is classed as ADME, Microsome.
Conditions: not given
`O=C(CN(CC1CCC1)C(=O)c1ccc(-c2ccccn2)cc1)Nc1cc(F)cc(F)c1`: the CL worked out at 2 mL/min/g.

`O=C(CN(C(=O)c1ccc(-c2ccccn2)cc1)C1CCOC1)Nc1cc(F)cc(F)c1` (configuration not stated) gave a CL of 3.9 mL/min/g.

The compound `COCC(C)N(CC(=O)Nc1cc(F)cc(F)c1)C(=O)c1ccc(-c2ccccn2)cc1` (configuration not stated) came in with a CL of 5.8 mL/min/g.

Turning to `CCC(C)N(CC(=O)Nc1cc(F)cc(F)c1)C(=O)c1ccc(-c2ccccn2)cc1` (configuration not stated), the CL is 4.3 mL/min/g.

In turn, `CCC(COC)N(CC(=O)Nc1cc(F)cc(F)c1)C(=O)c1ccc(-c2ccccn2)cc1` (configuration not stated) registered a CL of 9.6 mL/min/g.

As to `O=C(CN(C(=O)c1ccc(-c2ccccn2)cc1)C1CCCOC1)Nc1cc(F)cc(F)c1` (racemic), the CL was determined as 2.9 mL/min/g.

For `CC(C)CN(CC(=O)Nc1cc(F)cc(F)c1)C(=O)c1ccc(-c2ccccn2)cc1`, the CL came out at 1.3 mL/min/g.

`O=C(CN(C(=O)c1ccc(-c2ccccn2)cc1)C1CCCC1)Nc1cc(F)cc(F)c1` yielded a CL of 1.9 mL/min/g.

`COCCN(CC(=O)Nc1cc(F)cc(F)c1)C(=O)c1ccc(-c2ccccn2)cc1` returned a CL of 1.5 mL/min/g.

Compound `O=C(CN(C(=O)c1ccc(-n2ccnc2)cc1)C1CCCCC1)Nc1cc(F)cc(F)c1` displayed a CL of 6.1 mL/min/g.

Consider `CC(C)N(CC(=O)Nc1cc(F)cc(F)c1)C(=O)c1ccc(-c2ccccn2)cc1`, for which the CL was below 0.5 mL/min/g.

Regarding `O=C(CN(C(=O)c1ccc(-c2ccccn2)cc1)C1CCCCC1)Nc1cc(F)cc(F)c1`, the CL was 5.2 mL/min/g.

On to `O=C(CN(CC1CC1)C(=O)c1ccc(-c2ccccn2)cc1)Nc1cc(F)cc(F)c1`, for which the CL was below 0.5 mL/min/g.

`O=C(CN(C(=O)c1ccc(-c2ccccn2)cc1)C1CCOCC1)Nc1cc(F)cc(F)c1` returned a CL below 0.5 mL/min/g.

Test system in a further series: not listed separately
The series is described as follows: Ratio of drug level in brain to blood in rat. In kind it is ADME, tissue-based. As to conditions: read-out: BBR.
Turning to `O=C(CN(C(=O)c1ccc(-c2ccccn2)cc1)C1CCCOC1)Nc1cc(F)cc(F)c1` (racemic), the Kp stood at 0.2.

As to `O=C(CN(C(=O)c1ccc(-c2ccccn2)cc1)C1CCOCC1)Nc1cc(F)cc(F)c1`, the Kp turned out to be 0.2.

Test system in another series: not listed separately
The series is described as follows: Oral bioavailability in rat. As to conditions: in vivo. The series is classed as ADME, organism-based.
The term bioavailability denotes dose-corrected exposure relative to a reference, in per cent. A high value points to good availability. Consider `O=C(CN(C(=O)c1ccc(-c2ccccn2)cc1)C1CCCOC1)Nc1cc(F)cc(F)c1` (racemic), for which the bioavailability came to 15%.

Regarding `O=C(CN(C(=O)c1ccc(-c2ccccn2)cc1)C1CCOCC1)Nc1cc(F)cc(F)c1`, the bioavailability stood at 25%.
